This note sets out measurements from ChEMBL document CHEMBL3856216, “Development of 4,5-dihydro-benzodiazepinone derivatives as a new chemical series of BRD4 inhibitors” (Eur J Med Chem, 2016).

Assay [1] deals with T1, Bromodomain-containing protein 4 (Homo sapiens, UniProt O60885). Put plainly: Inhibition of human His-tagged BRD4 BD1 (49 to 170 residues) at 30 uM using H-SGRGK(Ac)GGK(Ac)GLGK-(Ac)GGAK(Ac)RHRK(Biotin)-OH as substrate preincubated for 30 mins followed by substrate addition measured after 30 mins by TR-FRET assay relative to control. In short, it runs like this: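 BRD4 bromodomain 1 was tested using a TR-FRET assay kit. Percent inhibition was measured at a single concentration of 30, in triplicate, and reported as mean ± SD.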
For orientation: In TR-FRET formats the signal depends on donor and acceptor labels being close together.

Assay [2] can be described thus: (§1) Cytotoxicity against human U937 cells assessed as decrease in cell viability after 24 hrs by MTT assay. The class given is functional, cell-based. The following applies: U-937, 24 h. For orientation: Formazan colour is commonly taken as a measure of viable cells.
Assay [3] is described as follows: (§2) Cytotoxicity against human HL60 cells assessed as decrease in cell viability after 24 hrs by MTT assay. Type of assay: functional, cell-based. The following applies: HL-60, 24 h.
A short description of assay [4]: Cytotoxicity against human MV4-11 cells assessed as decrease in cell viability after 24 hrs by MTT assay. Type of assay: functional, cell-based. The conditions noted are these: MV4-11, 24 h.
Assay [5] concerns the target T1, Bromodomain-containing protein 4. Put plainly: Inhibition of human BRD4 BD2 (342 to 460 residues) at 30 uM preincubated for 30 mins followed by substrate addition measured after 30 mins by TR-FRET assay relative to control. In short, it runs like this:
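BRD4 BD2 percent inhibition was measured at a single concentration of 30, in triplicate, and reported as mean ± SD.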

The target is the same in assay [6]. The assay is described as follows: Inhibition of human His-tagged BRD4 BD1 (49 to 170 residues) using H-SGRGK(Ac)GGK(Ac)GLGK-(Ac)GGAK(Ac)RHRK(Biotin)-OH as substrate preincubated for 30 mins followed by substrate addition measured after 30 mins by TR-FRET assay.
Assay [7] has the same target. The assay is described as follows: Inhibition of human BRD4 BD2 (342 to 460 residues) at 30 uM preincubated for 30 mins followed by substrate addition measured after 30 mins by TR-FRET assay.
The subject of assay [8] is U-937. The assay is described as §1. The class given is functional, cell-based.
The test system of assay [9] is HL-60. The description is as §2. The class given is functional, cell-based.
The subject of assay [10] is HL-60. The assay is described as follows: Induction of morphological changes in human HL60 cells at 1 to 10 uM after 24 hrs by Hoechst 33258 staining-based fluorescence microscopy. Type of assay: functional, cell-based. In short, it runs like this: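 HL-60 cells were cultured with different concentrations and stained with Hoechst 33258. Apoptotic nuclear morphology was examined under an inverted microscope.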

Assay [11] concerns HL-60. Put plainly: Induction of apoptosis in human HL60 cells assessed as early apoptotic cells at 1 uM by annexin V-FITC/propidium iodide staining-based flow cytometric analysis (reference value: 8.23%). Type of assay: functional.
Assay [12] has as its system HL-60. The assay is described as follows: Induction of apoptosis in human HL60 cells assessed as late apoptotic cells at 1 uM by annexin V-FITC/propidium iodide staining-based flow cytometric analysis (reference value: 6.92%). The class given is functional. A general note: Flow cytometry measures light scatter and fluorescence of single cells or particles in a stream.

In assay [13] the test system is HL-60. Put plainly: Induction of apoptosis in human HL60 cells assessed as necrotic cells at 1 uM by annexin V-FITC/propidium iodide staining-based flow cytometric analysis (reference value: 0.13%). The class given is functional.
For assay [14], the system named is HL-60. Put plainly: Induction of apoptosis in human HL60 cells assessed as viable cells at 1 uM by annexin V-FITC/propidium iodide staining-based flow cytometric analysis (reference value: 84.22%). The following applies: read-out: Activity. The class given is functional.
The subject of assay [15] is HL-60. The assay is described as follows: Induction of apoptosis in human HL60 cells assessed as early apoptotic cells at 5 uM by annexin V-FITC/propidium iodide staining-based flow cytometric analysis (reference value: 8.23%). Type of assay: functional.
Assay [16] concerns HL-60. The assay is described as follows: Induction of apoptosis in human HL60 cells assessed as late apoptotic cells at 5 uM by annexin V-FITC/propidium iodide staining-based flow cytometric analysis (reference value: 6.92%). Type of assay: functional.
In assay [17] the test system is HL-60. The assay is described as follows: Induction of apoptosis in human HL60 cells assessed as necrotic cells at 5 uM by annexin V-FITC/propidium iodide staining-based flow cytometric analysis (reference value: 0.13%). The class given is functional.
Assay [18] relates to HL-60. Put plainly: Induction of apoptosis in human HL60 cells assessed as viable cells at 5 uM by annexin V-FITC/propidium iodide staining-based flow cytometric analysis (reference value: 84.22%). The following applies: read-out: Activity. The class given is functional.
Assay [19] relates to HL-60. The assay is described as follows: Induction of apoptosis in human HL60 cells assessed as early apoptotic cells at 10 uM by annexin V-FITC/propidium iodide staining-based flow cytometric analysis (reference value: 8.23%). The class given is functional.
In assay [20] the test system is HL-60. Put plainly: Induction of apoptosis in human HL60 cells assessed as late apoptotic cells at 10 uM by annexin V-FITC/propidium iodide staining-based flow cytometric analysis (reference value: 6.92%). The class given is functional.
The test system of assay [21] is HL-60. Put plainly: Induction of apoptosis in human HL60 cells assessed as necrotic cells at 10 uM by annexin V-FITC/propidium iodide staining-based flow cytometric analysis (reference value: 0.13%). Type of assay: functional.
Assay [22] relates to HL-60. Put plainly: Induction of apoptosis in human HL60 cells assessed as viable cells at 10 uM by annexin V-FITC/propidium iodide staining-based flow cytometric analysis (reference value: 84.22%). The class given is functional. The following applies: read-out: Activity.
The nature of assay [23]: Induction of apoptosis in human HL60 cells assessed as upregulation of Bax expression at 1 to 10 uM after 24 hrs by Western blot method. The class given is functional, cell-based. The conditions noted are these: HL-60. In short, it runs like this: (§3)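 HL-60 cells were treated for 24 h. Lysates were then immunoblotted for Bax, Bcl-2, pro-caspase 3, active caspase 3 and Brd4.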

Assay [24] concerns HL-60. Put plainly: Induction of apoptosis in human HL60 cells assessed as downregulation of Bcl-2 expression at 1 to 10 uM after 24 hrs by Western blot method. Type of assay: functional, cell-based. A digest of the protocol:
as §3

For assay [25], the system named is HL-60. Put plainly: Induction of apoptosis in human HL60 cells assessed as caspase-3 cleavage at 1 to 10 uM after 24 hrs by Western blot method. Type of assay: functional, cell-based. A digest of the protocol:
as §3

Assay [26] is described as follows: Downregulation of BRD4 expression in human HL60 cells at 1 to 10 uM after 24 hrs by Western blot method. The class given is functional, cell-based. The conditions noted are these: HL-60. A digest of the protocol: as §3

As usually defined, the inhibition is the change of the read-out against control, counted positive when it falls. A higher inhibition goes with a strong effect. In general, IC50 refers to the concentration that inhibits the measured activity by half.

The source made the active and inactive calls. No cut-off for these calls is given here.

Regarding `Cc1noc(C)c1NC(=O)c1ccc2ccccc2c1`, the inhibition in assay [1] was determined as 23.1%.
The same measure, in the same setting: as for `Cc1noc(C)c1NC(=O)c1ccccc1`, the figure is less than 20%.
Same read-out and setting: as for `O=C1CCN(C(=O)c2ccc3ccccc3c2)c2ccccc2N1`, the figure is 25.3%; as for `Cc1noc(C)c1NC(=O)c1cccc(-c2ccccc2)c1`, 46.2%.
With `COc1cc(OC)c2c(=O)[nH]c(-c3cc(C)c(OCCO)c(C)c3)nc2c1` [APABETALONE], the IC50 in [2], in [3] and in assay [4] was greater than 20 µM in each case.
On to `COc1cc(C(=O)n2ccc3c2CCCC3=O)cc(-c2ccccc2)c1`, for which the inhibition in [1] was 22.8%.
The same measure, in the same setting: as for `O=C1CCCc2c1ccn2C(=O)c1cccc(-c2ccccc2)c1`, the figure is 32.1%; as for `O=C1CCCc2c1ccn2C(=O)c1ccccc1`, less than 20%.
Same read-out and setting: as for `CC1C(=O)Nc2ccccc2N1C(=O)c1ccc2ccccc2c1` (stereo not drawn), the figure is less than 20%.
Regarding `COc1ccccc1S(=O)(=O)Nc1ccc2c(c1)CN(C)C(=O)N2`, the IC50 in assay [2] is greater than 20 µM; in [3] it was 2.19 µM; in [4], 7.75 µM.
`CC1C(=O)Nc2ccccc2N1C(=O)c1cccc(-c2ccccc2)c1` (stereo not drawn): the inhibition in assay [1] was 72.4%; in [5], 23.1%. For the same compound, the IC50 is 7.42 µM in [6]; greater than 20 µM in assay [7]; greater than 20 µM in assay [2]; 11.4 µM in assay [3]; 13.2 µM in [4].
With `Cc1sc2c(c1C)C(c1ccc(Cl)cc1)=N[C@@H](CC(=O)OC(C)(C)C)c1nnc(C)n1-2`, the values for the IC50 in assay [2], in [3] and in assay [4] were greater than 20 µM, 5.3 µM and 6.4 µM, respectively.
Turning to `COc1cc(C(=O)N2CCC(=O)Nc3ccccc32)cc(-c2ccccc2)c1`, the inhibition was found to be 88.8% in assay [1] and 67.1% in assay [5]. The IC50 in assay [6] is 2.74 µM; in assay [7], 9.14 µM; in [2], 18.2 µM; in assay [3], 8.24 µM; in assay [4] it was 9.61 µM.
As to `COc1cc(C(=O)N2c3ccccc3NC(=O)C2C)cc(-c2ccccc2)c1` (stereo not drawn), the inhibition is 88.7% in [1] and 36.2% in assay [5]. Also, the half-inhibitory concentration (IC50) in assay [6] is 6.25 µM; in [7], greater than 20 µM; in assay [2] it was greater than 20 µM; in assay [3], 9.25 µM; in assay [4] it was 17.6 µM.
On to `O=C1CCCc2c1ccn2C(=O)c1ccc2ccccc2c1`, for which the inhibition in assay [1] was found to be 23.1%.
As for `COc1cc(C(=O)Nc2c(C)noc2C)cc(-c2ccccc2)c1`, the inhibition in [1] was 64.5%; in assay [5], 36.3%. Moreover, the IC50 in assay [6] was 8.24 µM; in [7], greater than 20 µM; in assay [2], greater than 20 µM; in assay [3], 17.1 µM; in assay [4], 19.2 µM.
Compound `O=C1CCN(C(=O)c2ccccc2)c2ccccc2N1` returned an inhibition in [1] of 32.4%.
Same read-out and setting: under `O=C1CCN(C(=O)c2cccnc2)c2ccccc2N1` stands 45.2%; under `CC1C(=O)Nc2ccccc2N1C(=O)c1cccnc1` (stereo not drawn), less than 20%; under `O=C1CCCc2c1ccn2C(=O)c1cccnc1`, 34.2%.
The same measure, in the same setting: under `Cc1noc(C)c1NC(=O)c1cccnc1` stands 32.6%.
`O=C1CCN(C(=O)c2cccc(-c3ccccc3)c2)c2ccccc2N1`: the inhibition in [1] amounted to 96.1%; in assay [5] it was 54.2%. The half-maximal inhibitory concentration (IC50) in [6] is 1.25 µM; in [7], 11.2 µM; in assay [2], greater than 20 µM; in assay [3], 4.02 µM; in assay [4] it was 4.21 µM. Further, the Activity result in assay [8] is “Dose-dependent effect”; in [9] it was “Dose-dependent effect”; in assay [11], 10.15%; in [12] it was 8.32%; in assay [13], 0.11%; in assay [15] it was 21.63%. In addition, the Activity in assay [16] is given as 32.51%; in [17] it was 0.9%; in [19], 17.73%; in [20], 45.46%; in assay [21], 1.96%. In addition, the outcome in assay [10], in assay [23], in [24], in assay [25] and in [26] was Active. The viability at 1 µM in assay [14] is 81.4%. In addition, the viability at 5 µM in assay [18] was found to be 45%. The viability at 10 µM in assay [22] came out at 34.9%.
In [1], `CC1C(=O)Nc2ccccc2N1C(=O)c1ccccc1` (stereo not drawn) gave an inhibition of less than 20%.
